In ChEMBL document CHEMBL4513216, “Probing the Open Global Health Chemical Diversity Library for Multistage-Active Starting Points for Next-Generation Antimalarials” (ACS Infect Dis, 2020):

Test: Toxicity liver stage against HepG2, at 10uM
Assay type: cell-based
Design: test concentration 10 uM, cell line HepG2-A16-CD81EGFP
Details: human, HepG2-A16-CD81EGFP cells; read-out: INHIBITION
Procedure, shortened: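 Uninfected HepG2-A16-CD81EGFP cells, 3 × 10^3 per well, 1536-well, plated on prespotted compound at 10 μM final, parasite-free screening media added to match infected plates; puromycin 10 μM positive, DMSO 0.5% negative; run in parallel with 48 h PbLuc assay at 37 °C, 5% CO2; viability by CellTiter-Glo luminescence, normalized to controls.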

| Compound | cytotoxicity at 10 µM [%] |
| --- | --- |
| CS(=O)(=O)N1C[C@@H](F)[C@@H](OCc2nc3ccccc3o2)C1 | -4.47 |
| COc1ccc(-c2c[nH]c([C@@H]3COCCN3)n2)cc1 | -4.84 |
| CN(C)c1cc(N2CCN(c3ccccn3)CC2)ncn1 | -2.71 |
| CCCS(=O)(=O)N1CC(=O)N(Cc2ccccc2OC)CC(O)C1 (stereo not given) | -7.44 |
| CC(C)CNC(=O)CNC(=O)c1nc(Cc2c(Cl)cccc2Cl)no1 | 9.11 |
| CN1C(=O)CCc2cc(NC(=O)C3CC3)ccc21 | 0.696 |
| O=S(=O)(NCCNc1cc(-n2cccn2)ncn1)c1cccs1 | -6.58 |
| N#Cc1ccc(C(=O)N2CCCSCC2CN2CCCC2)cc1 (stereo not given) | 10.1 |
| Cn1nc(CNC(=O)c2ccc3c(c2)OCO3)c2c1CCOC2 | -1.82 |
| O=C1CCC2(CCCN(C(=O)c3ccco3)CC2)N1 (stereo not given) | 3.17 |
| Cc1ccc(CN2C[C@H]3CN(CC4CCN(C)CC4)C(=O)[C@H]3C2)s1 | 2.5 |
| O=C1C[C@H]2[C@H](CCN2C(=O)c2cc[nH]n2)N1Cc1cccnc1 | 3.03 |
| Cc1cnc(N2CCC3(CC2)CCN(c2cncnc2)C3=O)nc1 | -13 |
| CCN1CC2(CC1=O)CN(C(C)=O)CCN(S(=O)(=O)CC)C2 (stereo not given) | -2.02 |
| CN(C)S(=O)(=O)N1C[C@H]2CCC[C@@]2(COCC2CCOCC2)C1 | 7.45 |
| CCn1cc2c(n1)C(COCC1CC1)CN(c1ccc(C)nn1)C2 (stereo not given) | 12.8 |
| O=C(C1CN(c2ncc(F)cn2)CC12CCOCC2)N1CCOCC1 (stereo not given) | 13.6 |
| Cc1cc(C(=O)N2CCc3ncnc(-c4cnn(C)c4)c3CC2)c(C)o1 | 4.5 |
| CS(=O)(=O)N1CCc2sc(C(=O)NCc3ccncc3)cc21 | 2.93 |
| COc1ccc(-c2csc(N)c2C#N)cc1 | 4.07 |
| Cc1nn(CC(=O)Nc2ccon2)c(C)c1Br | 9.62 |
| Cc1ccccc1C(=O)NC(C)c1cnn(C)c1 (stereo not given) | 15.7 |

| Compound | cytotoxicity at 10 µM [%] |
| --- | --- |
| CCn1nc(C)c2nnn(CC(=O)Nc3ccccc3F)c(=O)c21 | 5.37 |
| CSc1nnc(C2CCN(C(=O)N3CCOCC3)CC2)n1C(C)C | 3.8 |
| CS(=O)(=O)NC1(CCc2ccc(NC(=O)C3CC3)nc2)CCCCC1 | 6.56 |
| CC(=O)N1CCC(CCc2ccnc(Nc3ccccn3)c2)CC1 | 5.57 |
| Cc1ccc(Nc2nccc(C3CCN(C(=O)CO)C3)n2)nc1 (stereo not given) | -2.56 |
| CS(=O)(=O)N1CC2(CCN(C3CCCCC3)C2)Cc2ccccc21 (stereo not given) | 3.38 |
| O=S1(=O)NCC2(CCCN(Cc3cccnc3)C2)Oc2ncccc21 (stereo not given) | 6.28 |
| COc1cccc(CN(C)C(=O)c2csc(-c3nnc[nH]3)n2)c1 | -14.4 |
| N#CC(NC(=O)CCCOc1cccnc1)c1ccccc1Cl (stereo not given) | 4.26 |
| O=C(c1ccc(Oc2cccnc2)cc1)N1CCN(CCO)CC1 | -41.5 |
| Cn1cc(S(=O)(=O)N(Cc2ccc(F)cc2F)C2CC2)cc1C(N)=O | 5.68 |
| CN(CCc1ccccn1)CCc1nccs1 | 2.01 |
| CNC(=O)CN(C)C(=O)c1ccc(-c2nc(C)cs2)cc1 | -7.77 |
| Cc1cccc(COc2ccc(C(C)NC(=O)CNC(N)=O)cc2)c1 (stereo not given) | -20.9 |
| CCCNC(=O)c1cnc2n1CCCC2 | -3.19 |
| CC(=O)N1Cc2ccccc2C[C@H]1C(=O)N(C)Cc1ccccn1 | 6.17 |
| CN(Cc1c(F)cccc1Cl)C(=O)c1cnn(CCN2CCCCC2)c1 | -19.1 |
| CN(CC(=O)NC(c1ccc(F)cc1)C(F)(F)F)S(C)(=O)=O (stereo not given) | -11.9 |
| Cc1nsc(N2CCN(CC(=O)NCc3ccc(F)cc3)CC2)n1 | -6.84 |
| Cc1ccc(OCC(=O)NC2CC2)nc1 | 4.06 |
| CC(NC(=O)c1ccc(=O)n(C)c1)c1ccc(OCC2CC2)c(F)c1 (stereo not given) | 9.8 |
| Cc1ccc(C(=O)N(C)Cc2csc(C)n2)c(=O)[nH]1 | 3.97 |

| Compound | cytotoxicity at 10 µM [%] |
| --- | --- |
| Cc1nc(CN(C)C2CCN(Cc3nc(C4CC4)no3)C2)no1 (stereo not given) | -5.29 |
| CCc1nsc(NC2CC(=O)N(C3CC3)C2)n1 (stereo not given) | 9.43 |
| Cn1nc(Br)c2c(NCCCS(N)(=O)=O)ncnc21 | 16.4 |
| CS(=O)(=O)CCC(=O)N(CCc1cccc(F)c1)C1CC1 | -5.82 |
| COc1cc(CNC2CCN(c3ccccc3)C2)cc(OC)c1OC (stereo not given) | 3.96 |
| CCN(C)CC1CCN(C(=O)NCCC2Cc3ccccc3C2)C1 (stereo not given) | 0.458 |
| CNC(=O)C(C)NC(=O)c1ccc(Oc2cccnc2)cc1 (stereo not given) | 6.32 |
| CC1CCN(C(CNC(=O)CCn2cccn2)c2cccs2)CC1 (stereo not given) | 13.5 |
| CN(Cc1nccn1CC(F)(F)F)C(=O)c1cccc(C#N)c1 | 5.4 |
| Cc1cn(-c2ccccc2)nc1NS(=O)(=O)c1cccc(C(=O)O)c1 | -10.3 |
| CCN1CCCC1CN(CCN(C)C)S(=O)(=O)c1ccc(C#N)cc1 (stereo not given) | -28.3 |
| OCCNc1nccc(-c2c[nH]nc2-c2ccncc2)n1 | -9.52 |
| Cc1ccc2nc(C3CCCN3Cc3csc(C)n3)[nH]c2c1 (stereo not given) | 1.58 |
| CCCN(Cc1ccc(C(=O)NCC2COCCO2)c(=O)[nH]1)C1CC1 (stereo not given) | -15.3 |
| FC(F)(F)c1cccc(OC2CCN(Cc3ccccn3)CC2)c1 | -0.609 |
| Cc1cc(C)c(C(=O)NC2CCN(c3ncccc3C#N)CC2)c(=O)[nH]1 | 7.24 |
| Cc1nnc(SCCCNC(=O)Cc2ccc3c(c2)OCO3)s1 | 7.75 |
| CN(Cc1ccccc1-n1cccn1)C[C@@H]1CCCN2CCCC[C@H]12 | -8.2 |
| O=C(NCC1CCN(Cc2cc3ccccc3[nH]2)C1)c1ccsc1 (stereo not given) | 15.6 |
| CC(=O)N1CCCn2nc(CNS(=O)(=O)N(C)C(C)C)cc2C1 | 3.54 |
| CSCCC1c2nc[nH]c2CCN1Cc1ccccc1C#N (stereo not given) | -1.57 |
| CCC[C@H]1CN(c2nccc(OC)n2)C[C@@H]1NC(=O)C1CCOCC1 | -142 |

| Compound | cytotoxicity at 10 µM [%] |
| --- | --- |
| Cc1ccc(OC2(C(=O)NC(C)c3csc(C)n3)CCNCC2)cc1 (stereo not given) | -0.432 |
| CCc1nnc(CN(CC)C(=O)CCc2scnc2C)o1 | 7.22 |
| CSc1ccc(C(C(=O)O)N2CCOCC2)cc1 (stereo not given) | 0.324 |
| Cn1c(-c2ccc(F)cc2)cn2cc(C(=O)N3CC[C@@H](O)C3)nc2c1=O | 11.1 |
| COCCCN1C(=O)CC[C@H]2CN(c3nc4ccccc4s3)CC[C@H]21 | -9.59 |
| Cc1nc(C2CCN(C(=O)c3ccc(Cl)s3)CC2)cc(=O)[nH]1 | -0.243 |
| CCC(C)N(Cc1c[nH]c(C)n1)Cc1ccccc1Cl (stereo not given) | 24.2 |
| O=C(Cc1ccc(F)cc1Cl)N1CC[C@H](CO)[C@@H](O)C1 | 8.08 |
| OCC1(O)CCCN(Cc2noc(-c3ccccc3)n2)CC1 (stereo not given) | -2.72 |
| COCCN1CCCC(O)(CN2CCN(c3cnccn3)CC2)C1=O (stereo not given) | 4.04 |
| CCCC1C=CCN1C(=O)c1cc(COc2ccc3c(c2)OCO3)[nH]n1 (stereo not given) | 1.99 |
| CCCN1CC2(CCN(C)CC2)CC1C(=O)NCCn1nc(C)nc1C (stereo not given) | 2.7 |
| CN(c1ccc(C(=O)NCCCN2CCCC2)c(Cl)c1)S(C)(=O)=O | -10 |
| CN1CCCCC1Cc1nc(Cc2cccc(F)c2)no1 (stereo not given) | -148 |
| COc1cc(F)ccc1C(C(=O)O)N(C)CCN1CCCC1 (stereo not given) | -13.4 |
| COc1cnc(N2CC(N3CCOCC3)C2)nc1-c1ccnn1C | 6.24 |
| COc1cccc2c1OCC(C(=O)N(C)CCCc1cnn(C)c1)C2 (stereo not given) | -2.98 |
| Cc1ncccc1Oc1nccnc1C1CCN(C(C)C)CC1 | -6.05 |
| O=C(c1n[nH]c(=O)c2ccccc12)N1CCCCC1c1ccn[nH]1 (stereo not given) | -0.285 |
| O=C(Nc1cc(F)ccc1OCC1CCCO1)N1CCSCC1 (stereo not given) | -1.79 |
| Cc1cc(C)cc(CNC(c2ccccc2)c2nccn2C)c1 (stereo not given) | -13 |
| Cc1ncc2c(n1)CN(Cc1nc(Cc3ccccc3)no1)CC2 | -12.4 |

| Compound | cytotoxicity at 10 µM [%] |
| --- | --- |
| Cc1cnn(CC2CCCN2Cc2nnc(-c3ccccc3)o2)c1 (stereo not given) | -9.86 |
| Cc1n[nH]c(C2CN(C(=O)CCc3cscn3)CCO2)n1 (stereo not given) | -4.34 |
| Cc1nc(C)n(CC2CCCN2Cc2cc(-c3cccs3)on2)n1 (stereo not given) | -0.367 |
| CCOc1ncccc1CNC(=O)N1CCCC1c1ccsc1 (stereo not given) | -7.69 |
| Cc1ccc(CN2CCC(NC(=O)c3scnc3C)CC2)cc1 | -4.1 |
| CC(C)c1ncc2c(n1)CN(CCCc1nc3ccccc3o1)CC2 | -13.2 |
| c1ccc(OCCN2CCCCC2Cn2cncn2)cc1 (stereo not given) | -15.7 |
| c1csc(-c2nc(CN3CCOC(Cn4cncn4)C3)cs2)c1 (stereo not given) | -3.91 |
| Cc1csc(N2CCN(CC(=O)Nc3nncs3)CC2C)n1 (stereo not given) | -7.44 |
| CCC(CC)C(CNC(=O)Nc1ccc(C)cc1)N1CCOCC1 (stereo not given) | -5.9 |
| Cc1nc(C2CCCN(C(=O)C(C)(C)n3cc(Cl)cn3)C2)no1 (stereo not given) | -2.09 |
| CN(CCO)CC1COCCN1C(=O)C1CCCCC1 (stereo not given) | -4.52 |
| Cc1noc(C)c1CN1C[C@@H]2CN(C(=O)c3cnccn3)C[C@@H]2C1 | -1.86 |
| COCC1CC2(CCN(C(N)=O)CC2)CN1Cc1csc(C)n1 (stereo not given) | 8.98 |
| Cc1noc(C)c1CN1CCC2(CC1)CCN(C(=O)c1cscn1)C2 | 1.21 |
| O=C(c1ccc(F)cc1)N1C[C@H]2CCC[C@@]2(COCc2ccccn2)C1 | 2.06 |
| CCS(=O)(=O)N1CCC2(CC1)CC1(CCN(CCOC)CC1)C(=O)N2C | 0.503 |
| Cc1nc(CN2CC[C@H]3[C@H]2CCN3c2nncs2)cs1 | 5.2 |
| Cc1ccc2c(c1)C1(CCNCC1)CN2C(=O)CN(C)C | 0.513 |
| CS(=O)(=O)N1C[C@H]2CC[C@@H](C1)N(C(=O)CCc1n[nH]c3c1CCCC3)C2 | 11 |
| CN1[C@@H]2CC[C@H]1CN(C(=O)c1ccc(-c3ccccc3)[nH]1)CC2 | -0.372 |
| COC1C[C@@H]2CN(C(=O)c3cccc4c3OCCO4)C[C@@H]2C1 (stereo not given in full) | 7.77 |
